Compounds with a hit are over-represented: about 2.6% of the library has one in this group of screens.
Platelet DG rel – platelet dense granule release activity; 0.22% of 300,000 active; human platelet-rich plasma, SFLLRN dense granule ATP release, luminescence; inhibition, %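 (compounds screened at 7.5 µM in platelet-rich plasma)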;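 active means mean replicate score, as percent of positive control, at or above 50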
SENP8 block-1 – inhibitors of human SENP8 protease; Q96LD8; recombinant SENP8, Nedd8 substrate fluorescence; inhibition, % at 20 µM; 0.64% of 360,000 active; in the data active means inhibition mostly above about 40%, no sharp cut-off; inactive means mostly below about 27%
SENP7 inh – blocks the human protease SENP7; Q9BQF6; AID 434973; inhibition, % at 5 µM; 1.5% of 330,000 active; recombinant SENP7, Z-RLRGG-aminoluciferin luminescence, 40 min;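 active means inhibition above about 50% at the single test dose, limit read from the data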
Target sequence (Q9BQF6 706-1050 limits assumed): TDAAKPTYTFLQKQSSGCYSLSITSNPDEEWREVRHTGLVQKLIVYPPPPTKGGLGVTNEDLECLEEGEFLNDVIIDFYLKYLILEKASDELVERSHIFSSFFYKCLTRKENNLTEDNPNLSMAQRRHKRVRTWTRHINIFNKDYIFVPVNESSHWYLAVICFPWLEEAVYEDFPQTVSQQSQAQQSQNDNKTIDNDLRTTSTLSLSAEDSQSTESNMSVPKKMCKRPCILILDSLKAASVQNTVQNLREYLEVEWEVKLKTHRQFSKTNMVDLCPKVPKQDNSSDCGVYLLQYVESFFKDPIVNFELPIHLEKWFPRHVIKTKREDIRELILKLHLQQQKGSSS
SENP6 inh – blocks the human protease SENP6. Q9GZR1. inhibition, % at 10 µM. 1.8% of 330,000 active. Recombinant SENP6 catalytic domain, aminoluciferin luminescence;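 active means inhibition above about 50% at the single tested dose, limit read from the data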
SENP1 inh – blocks the human SENP1 SUMO protease catalytic domain | 0.21% of 360,000 active | Q9P0U3 | inhibition, % at 10 µM | recombinant SENP1 catalytic domain, CyPet-SUMO1-YPet FRET cleavage;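 active means inhibition at least 30% at 10 µM, raw YFP signal under a set limit, fluorescence ratio 0.5 to 1.5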
Target sequence (Q9P0U3 419-644 limits assumed): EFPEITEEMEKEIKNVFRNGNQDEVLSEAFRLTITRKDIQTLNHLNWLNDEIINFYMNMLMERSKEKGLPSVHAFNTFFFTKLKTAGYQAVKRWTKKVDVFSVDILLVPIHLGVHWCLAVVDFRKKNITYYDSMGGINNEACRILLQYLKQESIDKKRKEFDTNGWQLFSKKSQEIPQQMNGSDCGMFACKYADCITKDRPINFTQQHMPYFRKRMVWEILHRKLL
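Test system: hSENP1 catalytic domain, recombinant; Amount: 20 pM final SENP1 enzyme; Medium: Tris pH 8 buffer plus EDTA, NaCl, BME, BSA, NP40, catalase; Schedule: 50 min enzyme reaction, room temperature, light-protected; Technique: FRET fluorescence in CFP and YFP emission channels; Controls: no-enzyme wells low, DMSO-plus-enzyme wells high control.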
SENP8 block-2 – blocks the human protease SENP8; Q96LD8; AID 2540; inhibition, % at 10 µM; purified SENP8, Z-RLRGG-aminoluciferin cleavage, luminescence; 1.2% of 330,000 active; in the data active means inhibition above about 50%
SENP8 conf-1 – confirmation of human SENP8 protease inhibitors; AID 488912; 40% of 6,200 active; inhibition, % at 12.5 µM; shares compounds with SENP7 inh; Recombinant SENP8, Z-RLRGG-aminoluciferin luminescence, 60 min;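 active means mean inhibition across replicates above about 50%, limit read from the data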
SENP6 confirm – human SENP6 inhibition, confirmed; inhibition, % at 12.5 µM; shares compounds with SENP7 inh; AID 488915; recombinant SENP6, Z-RLRGG-aminoluciferin luminescence; 58% of 6,200 active
SENP7 conf – human SENP7 inhibition, confirmed; shares compounds with SENP7 inh; recombinant SENP7, Z-RLRGG-aminoluciferin luminescence, 40 min; inhibition, % at 12.5 µM; 69% of 6,200 active; AID 488917
Casp3 select – caspase-3 inhibition (SENP selectivity assay). shares compounds with SENP7 inh. purified caspase-3, Z-DEVD-aminoluciferin luminescence, 60 min. inhibition, % at 12.5 µM. 60% of 6,200 active. AID 488918;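 active means mean inhibition above about 50%, limit read from the data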
SENP luc ctr – interferes with luciferase luminescence in SENP counter-screen; shares compounds with SENP7 inh; Pre-incubated SENP8/Z-RLRGG-aminoluciferin, luciferase luminescence interference; inhibition, % at 12.5 µM; 39% of 6,200 active; AID 488919;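 active means mean inhibition above about 50% when retested at one dose, limit read from the data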
SENP8 conf-2 – confirmation of human SENP8 protease inhibitors; purified SENP8, Nedd8-AMC/pro-Nedd8 cleavage fluorescence, 30 min; AID 624319; 15% of 1,400 active; shares compounds with SENP8 block-1; inhibition, % at 25 µM; in the data active means inhibition mostly above about 39%, no sharp cut-off; inactive means mostly below about 34%
Numbers stand for hits; - = inactive; . = no result shown.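 How the source made its calls, unless noted: active means mean inhibition above about 50% in the one-dose retest (limit read from the data); inactive means the rest.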

SMILES	Platelet DG rel	SENP8 block-1	SENP7 inh	SENP6 inh	SENP1 inh	SENP8 block-2	SENP8 conf-1	SENP6 confirm	SENP7 conf	Casp3 select	SENP luc ctr	SENP8 conf-2
CC(C)NC(=O)N(C)C[C@@H]1OCc2cn(nn2)CCCC(=O)N([C@H](C)CO)C[C@H]1C	.	-	.	.	-	.	.	.	.	.	.	.
Nc1ccc(-c2nnc(-c3ccc(N)cc3)o2)cc1	-	-	-	-	-	-	.	.	.	.	.	.
O=C(COC(=O)c1ccc([N+](=O)[O-])s1)NCCc1ccccc1	.	51	-	62	-	68	84	86	-	-	-	80
O=C(Cc1ccccc1)c1nc2ccccc2s1	-	48	-	69	-	54	-	64	87	62	-	67
O=C(Nc1ccc(Br)cc1F)c1ccc2c(c1)OCCO2	-	-	86	90	-	80	-	86	98	84	-	.
COC(=O)[C@@]12C[C@@H](CC(=O)N3CCCCC3)C(=O)N(Cc3ccccc3)C1=CCC(C)(C)C2	.	-	.	.	-	.	.	.	.	.	.	.
CCCn1c(N)c(N2CCCCC2)c(=O)n(CC(=O)Nc2cccc(S(=O)(=O)N(C)C)c2)c1=O	.	-	-	-	-	-	.	.	.	.	.	.
O=C1NC(c2ccc(Cl)cc2)Nc2ccccc21 (centres undefined)	-	-	-	-	-	-	.	.	.	.	.	.
CN(C)c1ccc(N/C=C/C(=O)c2ccco2)cc1	68	45	96	96	71	90	-	94	101	95	-	-
O=[N+]([O-])c1cc([N+](=O)[O-])c2nonc2c1Nc1ccc(O)cc1	-	79	-	58	-	-	-	-	-	-	-	-
COc1ccc(NC(=O)CCCCCn2nnc3ccccc3c2=O)cc1	-	-	-	-	-	-	.	.	.	.	.	.
O=C(c1ccco1)N1CCN(Cc2nnnn2C2CCCCC2)CC1	-	-	-	-	-	-	.	.	.	.	.	.
NC(=S)NNc1cccc2cccnc12	-	51	-	91	-	-	-	-	-	-	-	66
CSc1nnc(-c2ccccc2N=Cc2c(C)[nH]n(-c3ccc4ccccc4c3)c2=O)c(=O)[nH]1	-	41	-	78	-	53	-	63	-	67	68	-
COc1cccc(NC(=O)C2(C)CCN2Cc2ccc(SC)cc2)c1 (centres undefined)	.	-	.	.	-	.	.	.	.	.	.	.
COc1ccc(/C=N/NC(=O)c2nn(-c3ccccc3)c(=O)c3c(N)scc23)cc1	-	74	-	52	-	-	-	68	-	61	-	83
Cc1cc(C)nc(NS(=O)(=O)c2ccc(NC(=O)CCC(=O)O)cc2)n1	-	-	-	-	-	-	.	.	.	.	.	.
Cc1c(Cl)cccc1N=Cc1ccc([N+](=O)[O-])s1	-	68	-	51	-	55	-	-	-	-	-	-
Cc1ccc(S(=O)(=O)N2[C@@H](c3ccc(Br)cc3)C(C(=O)O)=C[C@H]2C(C)(C)C)cc1	.	-	-	-	-	-	.	.	.	.	.	.
CN1C=CC(=C2C(=O)c3ccccc3C2=O)C=C1	-	.	-	-	.	-	.	.	.	.	.	.
Nc1nnc2c(n1)CCCC2	-	88	-	56	-	-	-	61	-	-	-	63
COc1ccc(/C=N/NC(=O)c2nn(-c3ccc(Cl)cc3)c(=O)c3c(N)scc23)cc1	-	49	-	61	-	-	-	-	-	-	-	61
CCOC(=O)C1=C(C)OC2(O)c3ccccc3C(=O)C12O (centres undefined)	-	96	-	69	-	64	-	88	82	-	-	99
O=C(CCc1ccccc1)c1c(O)cc(O)cc1O	-	48	-	63	-	52	65	60	77	-	67	-
O=C(NNc1cc(N2CCOCC2)nc(N2CCOCC2)n1)c1ccc([N+](=O)[O-])cc1	-	70	52	83	-	-	-	56	-	-	-	44
SMILES	Platelet DG rel	SENP8 block-1	SENP7 inh	SENP6 inh	SENP1 inh	SENP8 block-2	SENP8 conf-1	SENP6 confirm	SENP7 conf	Casp3 select	SENP luc ctr	SENP8 conf-2
Cc1cc2nc(C3CCCCC3)c(Cc3cccc(Cl)c3)n2c(C)c1Br	.	-	.	.	-	.	.	.	.	.	.	.
O=C(Nc1ccc(Cl)cc1)c1ccc2snnc2c1	-	-	-	-	-	-	.	.	.	.	.	.
O=C(c1ccc([N+](=O)[O-])o1)N1CCc2ccccc21	-	48	-	52	-	-	-	52	-	59	-	-
COc1ccc(S(=O)(=O)Oc2ccc3cccc(N)c3c2)cc1	-	56	-	86	-	84	-	-	-	-	-	-
N#CC1=C2SCN(Cc3ccccc3)CN2C(=O)CC1c1cccs1 (centres undefined)	-	69	-	74	-	71	-	-	-	-	-	-
O=C1c2ccccc2-c2nc3ccccc3nc21	-	47	-	51	-	-	-	53	-	64	-	89
CCCCn1nnnc1C(c1cc2ccccc2o1)N1CCN(c2ncccc2C#N)CC1 (centres undefined)	.	-	.	.	-	.	.	.	.	.	.	.
C=CCS/C(N)=N\N=C\c1c(O)ccc2ccccc12	-	-	-	-	-	-	.	.	.	.	.	.
Nc1n[nH]c(N)c1N=Nc1cccc(F)c1	-	-	-	-	-	-	.	.	.	.	.	.
O=C(c1cc2c(s1)CCCC2)N1CCN(Cc2ccc3c(c2)OCO3)CC1	-	-	-	-	-	-	.	.	.	.	.	.
Oc1ccc(N=Cc2ccc(OCc3ccccc3)cc2)cc1	-	66	-	91	-	57	-	57	68	-	-	-
CCN(CC)S(=O)(=O)c1ccc(C(=O)Nc2cc(S(=O)(=O)N3CCOCC3)ccc2N2CCN(C)CC2)cc1	.	-	.	.	-	.	.	.	.	.	.	.
